# Measured values as given in ChEMBL document CHEMBL1137789, “Synthesis, binding, and modeling studies of new cytisine derivatives, as ligands for neuronal nicotinic acetylcholine receptor subtypes” (J Med Chem, 2009).
# Tests used:
# Assay type in all cases: cell membranes
# [1] = target: Neuronal acetylcholine receptor subunit alpha-7 (Rattus norvegicus, UniProt Q05941); assay: Displacement of [125I]alpha-bungarotoxin from alpha7 nicotinic acetylcholine receptor in rat brain cortex membrane homogenates
# Summary of the method: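 Cortex membrane homogenates from 21-day-old rats in buffer A (Tris-HCl pH 7 with salts, PMSF). Compounds (10 pM-10 mM) preincubated 30 min at rt, then overnight at rt with 1 nM final [¹²⁵I]-α-bungarotoxin. Nonspecific: 1 μM unlabeled α-bungarotoxin. Filtration, γ counting. Ki fitted by LIGAND from three independent competition experiments; no inhibition up to 200 μM taken as Ki >100 μM.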
# [2] = target: T1, Neuronal acetylcholine receptor; alpha4/beta2 (Rattus norvegicus, UniProt P09483+P12390); assay: Displacement of (+/-)-[3H]epibatidine from alpha4beta2 nicotinic acetylcholine receptor in rat brain cortex membrane homogenates
# Summary of the method: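 Compounds (10 pM-10 mM) preincubated 30 min rt, then overnight at 4 °C with 0.005-0.1 nM final [³H]-epibatidine. Nonspecific: 100 nM epibatidine. Filtration, β counting. Ki by LIGAND fit of three independent experiments.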
# [3] = target: T1, Neuronal acetylcholine receptor; alpha4/beta2; assay: Displacement of [3H]cytisine from alpha4beta2 nicotinic acetylcholine receptor in rat brain cortex membrane homogenates
# T1 sequence (P09483 whole entry): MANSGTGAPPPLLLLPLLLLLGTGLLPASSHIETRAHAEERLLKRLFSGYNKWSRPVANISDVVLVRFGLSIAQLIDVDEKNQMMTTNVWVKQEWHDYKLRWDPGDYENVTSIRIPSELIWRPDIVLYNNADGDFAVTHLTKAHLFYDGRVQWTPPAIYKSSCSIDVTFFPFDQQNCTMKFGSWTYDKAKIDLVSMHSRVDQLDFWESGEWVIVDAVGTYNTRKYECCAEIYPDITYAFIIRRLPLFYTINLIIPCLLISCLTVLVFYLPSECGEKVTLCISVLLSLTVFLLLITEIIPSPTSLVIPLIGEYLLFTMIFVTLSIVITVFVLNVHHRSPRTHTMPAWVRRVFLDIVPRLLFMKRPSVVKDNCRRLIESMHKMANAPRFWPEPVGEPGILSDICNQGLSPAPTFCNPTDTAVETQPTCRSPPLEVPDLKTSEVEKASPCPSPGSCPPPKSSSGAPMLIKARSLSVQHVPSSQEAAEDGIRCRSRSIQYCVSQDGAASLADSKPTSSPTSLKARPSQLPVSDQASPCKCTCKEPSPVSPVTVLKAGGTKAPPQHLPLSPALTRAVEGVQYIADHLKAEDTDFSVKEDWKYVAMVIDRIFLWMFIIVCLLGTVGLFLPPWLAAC
# T1 sequence (P12390 whole entry): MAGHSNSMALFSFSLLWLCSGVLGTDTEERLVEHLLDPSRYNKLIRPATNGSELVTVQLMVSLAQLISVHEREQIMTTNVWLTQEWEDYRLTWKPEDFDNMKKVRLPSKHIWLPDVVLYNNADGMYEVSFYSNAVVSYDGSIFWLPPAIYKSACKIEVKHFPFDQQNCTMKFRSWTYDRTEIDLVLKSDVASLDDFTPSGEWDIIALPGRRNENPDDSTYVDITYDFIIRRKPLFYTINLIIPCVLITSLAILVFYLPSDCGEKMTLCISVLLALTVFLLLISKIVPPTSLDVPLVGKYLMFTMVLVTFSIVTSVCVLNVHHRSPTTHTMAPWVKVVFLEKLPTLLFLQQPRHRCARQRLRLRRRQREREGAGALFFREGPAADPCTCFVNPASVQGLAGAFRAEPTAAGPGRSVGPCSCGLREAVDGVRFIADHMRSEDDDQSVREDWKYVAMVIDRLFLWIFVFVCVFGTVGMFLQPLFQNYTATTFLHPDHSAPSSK
# Sequence of Neuronal acetylcholine receptor subunit alpha-7 (Q05941 whole entry): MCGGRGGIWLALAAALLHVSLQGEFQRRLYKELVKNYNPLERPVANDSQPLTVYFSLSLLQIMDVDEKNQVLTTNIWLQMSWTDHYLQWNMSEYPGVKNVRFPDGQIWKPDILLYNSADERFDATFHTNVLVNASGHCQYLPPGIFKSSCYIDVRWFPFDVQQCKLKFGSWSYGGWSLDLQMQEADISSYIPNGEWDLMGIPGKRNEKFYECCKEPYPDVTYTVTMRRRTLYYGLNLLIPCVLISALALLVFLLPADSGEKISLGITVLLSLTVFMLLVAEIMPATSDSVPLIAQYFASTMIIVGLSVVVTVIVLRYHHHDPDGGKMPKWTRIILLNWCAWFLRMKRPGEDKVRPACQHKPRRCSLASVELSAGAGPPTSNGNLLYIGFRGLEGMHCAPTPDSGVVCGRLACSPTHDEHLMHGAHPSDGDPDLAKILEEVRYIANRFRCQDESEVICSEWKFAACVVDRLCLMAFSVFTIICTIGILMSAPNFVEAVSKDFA
SMILES,Ki [1] [nM],Ki [2] [nM],Ki [3] [nM]
CC(=O)CCN1C[C@@H]2C[C@H](C1)c1cccc(=O)n1C2,1240,8.7,3.2
Cc1ccc(CCCN2C[C@@H]3C[C@H](C2)c2cccc(=O)n2C3)cc1,> 50000,7200,–
O=C(CCCN1C[C@@H]2C[C@H](C1)c1cccc(=O)n1C2)c1ccc(F)cc1,> 50000,965,670
NC(=O)CCN1C[C@@H]2C[C@H](C1)c1cccc(=O)n1C2,3600,35,–
CC(=O)CCCN1C[C@@H]2C[C@H](C1)c1cccc(=O)n1C2,> 50000,757,–
O=c1cccc2n1C[C@H]1C[C@@H]2CN(Cc2cccnc2)C1,> 100000,6600,–
O=c1cccc2n1C[C@H]1C[C@@H]2CN(CCc2ccccc2)C1,25000,28,78
O=c1cccc2n1C[C@H]1C[C@@H]2CN(CCc2ccccn2)C1,> 100000,941,–
O=c1cccc2n1C[C@H]1C[C@@H]2CN(CCCCc2ccc(F)cc2)C1,> 50000,13000,–
O=c1cccc2n1C[C@H]1C[C@@H]2CN(CCCc2cccnc2)C1,> 100000,744,–
O=c1cccc2n1C[C@H]1C[C@@H]2CN(CCCCc2ccccc2)C1,–,3900,2220
O=c1cccc2n1C[C@H]1C[C@@H]2CN(CCCc2ccccc2)C1,13000,63,42
O=C(CN1C[C@@H]2C[C@H](C1)c1cccc(=O)n1C2)c1ccccc1,2250,17,–
O=C(CCN1C[C@@H]2C[C@H](C1)c1cccc(=O)n1C2)c1ccccc1,550,2.6,7.2
O=C(CCN1C[C@@H]2C[C@H](C1)c1cccc(=O)n1C2)c1ccc(F)cc1,433,5.3,13
Cc1ccc(CCN2C[C@@H]3C[C@H](C2)c2cccc(=O)n2C3)cc1,> 50000,727,–
O=c1cccc2n1C[C@H]1C[C@@H]2CN(Cc2ccccc2)C1,> 50000,850,1000
NC(=O)CN1C[C@@H]2C[C@H](C1)c1cccc(=O)n1C2,> 50000,7300,–
CCCCCN1C[C@@H]2C[C@H](C1)c1cccc(=O)n1C2,39700,332,43.5
O=C(CCCN1C[C@@H]2C[C@H](C1)c1cccc(=O)n1C2)c1ccccc1,> 50000,816,–
O=c1cccc2n1C[C@H]1C[C@@H]2CN(Cc2ccncc2)C1,> 100000,675,–
O=c1cccc2n1C[C@H]1C[C@@H]2CN(Cc2ccc(F)cc2)C1,78700,330,183
O=c1cccc2n1C[C@H]1C[C@@H]2CN(CCc2ccc(F)cc2)C1,> 50000,1300,–
O=c1cccc2n1C[C@H]1C[C@@H]2CN(CCc2ccncc2)C1,4200,7.2,–
O=c1cccc2n1C[C@H]1C[C@@H]2CN(CCCc2ccc(F)cc2)C1,> 50000,5000,611
O=C(CN1C[C@@H]2C[C@H](C1)c1cccc(=O)n1C2)c1ccc(F)cc1,–,409,172
O=c1cccc2n1C[C@@H]1CNC[C@H]2C1 [CYTISINICLINE],331,0.48,0.34
